In ChEMBL document CHEMBL1143377, “Design, synthesis, and evaluation of potent, nonpeptidic mimetics of second mitochondria-derived activator of caspases” (J Med Chem, 2009):

Legend:
MDA-MB-231 [1] = test: Induction of apoptosis in human MDA-MB-231 cells assessed as increase in caspase 8 activation after 24 hrs by Western blotting; format: functional, cell-based
In short: (§1)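 MDA-MB-231 breast cancer cells were exposed to Smac mimetics for 24 hours. Cell proteins were then probed on Western blots with specific antibodies against cIAP-1, XIAP, cleaved caspase-8, pro- and cleaved caspase-3, and cleaved PARP. GAPDH served as the loading control.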

MDA-MB-231 [2] = test: Induction of apoptosis in human MDA-MB-231 cells assessed as PARP cleavage after 24 hrs by Western blotting; format: functional, cell-based; in short: as §1
MDA-MB-231 [3] = test: Induction of apoptosis in human MDA-MB-231 cells assessed as increase in caspase 3 activation after 24 hrs by Western blotting; format: functional, cell-based; in short: as §1
MDA-MB-231 [4] = test: Induction of cIAP1 degradation in human MDA-MB-231 cells after 24 hrs by Western blotting; format: functional, cell-based; in short: as §1
MDA-MB-231 [5] = test: cells; settings: Homo sapiens, MDA-MB-231, 96 h

IC50 (MDA-MB-231 [5])	Compound	Activity (MDA-MB-231 [1])	Activity (MDA-MB-231 [2])	Activity (MDA-MB-231 [3])	Activity (MDA-MB-231 [4])
	CN[C@@H](C)C(=O)N[C@H]1CCCC[C@H]2[C@@H](Cc3ccccc3)C[C@@H](C(=O)N[C@@H]3CCCc4ccccc43)N2C1=O	Dose-dependent effect	Dose-dependent effect	Dose-dependent effect	Dose-dependent effect
259 nM	CN[C@@H](C)C(=O)N[C@H]1CCCC[C@H]2CC[C@@H](C(=O)NC(c3ccccc3)c3ccccc3)N2C1=O	Dose-dependent effect	Dose-dependent effect	Dose-dependent effect	Dose-dependent effect
	CN[C@@H](C)C(=O)N[C@H]1CCCC[C@H]2CC[C@@H](C(=O)N[C@@H]3CCCc4ccccc43)N2C1=O	Dose-dependent effect	Dose-dependent effect	Dose-dependent effect	Dose-dependent effect
26 nM	CN[C@@H](C)C(=O)N[C@H]1C/C=C\C[C@H]2[C@@H](Cc3ccccc3)C[C@@H](C(=O)N[C@@H]3CCCc4ccccc43)N2C1=O				
